The target of test [1] is T1, Mu-type opioid receptor (Rattus norvegicus, UniProt P33535). Put plainly: Binding affinity towards mu-opioid receptor by displacement of [3H]NAL at 100 nM from rat brain homogenates. Format: tissue-based. Background: In a radioligand displacement assay an active substance lowers the binding of a labelled ligand.
The target in test [2] is T1, Mu-type opioid receptor. Put plainly: Binding affinity towards mu-opioid receptor by displacement of [3H]NAL at 10 nM from rat brain homogenates. Format: tissue-based.
Test [3] has as its target Mu-type opioid receptor (Mus musculus) (UniProt P42866). Particulars: 0.08 mg/kg.
Test [4] concerns the target Kappa-type opioid receptor (Rattus norvegicus) (UniProt P34975). Put plainly: Tested for the antagonism of kappa opioid receptor diuresis at a dose of 0.08 mg/kg subcutaneously. Format: functional, organism-based. Also on record: dose 0.08 mg/kg. The method in brief: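 Male Long-Evans hooded rats (350-500 g), bremazocine HCl 0.08 mg/kg sc to induce diuresis, test antagonist sc at once on opposite side; metabolism cages, urine volume at 2 and 5 h. Three rats per dose, doses varied 2-fold; AD50 = dose halving 5-h urination.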

Test [5] has as its target Kappa-type opioid receptor (Cavia porcellus, UniProt P41144). Put plainly: Binding affinity towards kappa-opioid receptor by displacement of [3H]EKC from guinea pig cortical tissue. Put shortly: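 Guinea pig cortical washed crude synaptosomal membranes (stored -125 °C) in modified Krebs-HEPES pH 7.4; 1.0 nM [3H]ethylketocyclazocine, 100 nM fentanyl and 100 nM D-Ala2-D-Leu5-enkephalin to block mu/delta sites; 37 °C, 45 min. Nonspecific: 1000 nM unlabeled EKC. GF-C filtration, ice-cold washes, scintillation counting. Ki from at least six concentrations in triplicate, by regression.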

Test [6] deals with Kappa-type opioid receptor (Mus musculus) (UniProt P33534). Put plainly: Antagonism of opioid analgesia using a mouse writhing model to block U-50,488 ([…]) induced kappa-opioid receptor subcutaneously. Format: functional, organism-based. (In writhing tests, fewer writhes than in controls are read as antinociception.)
Test [7] concerns the target Mu-type opioid receptor (Mus musculus) (UniProt P42866). Put plainly: Antagonism of opioid analgesia using a mouse writhing model to block morphine ([…]) induced mu-opioid receptor (subcutaneously dosed). Format: functional, organism-based.

pKi: −log10 of the molar value. The source made the active and inactive calls. The rule behind the calls is not given here.

T1 sequence (P33535 whole entry): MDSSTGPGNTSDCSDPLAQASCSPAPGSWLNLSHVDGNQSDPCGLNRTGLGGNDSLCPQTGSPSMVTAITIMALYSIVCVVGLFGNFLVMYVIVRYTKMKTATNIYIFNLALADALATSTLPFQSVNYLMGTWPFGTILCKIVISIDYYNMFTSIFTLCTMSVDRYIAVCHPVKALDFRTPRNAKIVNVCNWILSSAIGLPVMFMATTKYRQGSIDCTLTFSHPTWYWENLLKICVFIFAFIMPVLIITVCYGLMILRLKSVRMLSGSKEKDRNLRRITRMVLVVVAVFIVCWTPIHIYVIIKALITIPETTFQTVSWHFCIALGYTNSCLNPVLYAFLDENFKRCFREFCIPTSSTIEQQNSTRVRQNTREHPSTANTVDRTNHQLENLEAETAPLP
Chain of Mu-type opioid receptor (Mus musculus) (P42866 whole entry): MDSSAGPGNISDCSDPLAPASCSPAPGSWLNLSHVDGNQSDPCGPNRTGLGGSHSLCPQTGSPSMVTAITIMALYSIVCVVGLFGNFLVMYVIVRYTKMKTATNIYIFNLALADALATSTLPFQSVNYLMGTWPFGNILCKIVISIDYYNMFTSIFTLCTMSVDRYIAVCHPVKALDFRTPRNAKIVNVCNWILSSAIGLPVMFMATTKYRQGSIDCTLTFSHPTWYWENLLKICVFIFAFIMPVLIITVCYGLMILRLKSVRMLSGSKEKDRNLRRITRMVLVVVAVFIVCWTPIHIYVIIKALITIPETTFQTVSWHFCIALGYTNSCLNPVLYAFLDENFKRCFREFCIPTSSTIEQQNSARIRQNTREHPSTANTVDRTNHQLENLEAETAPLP
Chain of Kappa-type opioid receptor (Rattus norvegicus) (P34975 whole entry): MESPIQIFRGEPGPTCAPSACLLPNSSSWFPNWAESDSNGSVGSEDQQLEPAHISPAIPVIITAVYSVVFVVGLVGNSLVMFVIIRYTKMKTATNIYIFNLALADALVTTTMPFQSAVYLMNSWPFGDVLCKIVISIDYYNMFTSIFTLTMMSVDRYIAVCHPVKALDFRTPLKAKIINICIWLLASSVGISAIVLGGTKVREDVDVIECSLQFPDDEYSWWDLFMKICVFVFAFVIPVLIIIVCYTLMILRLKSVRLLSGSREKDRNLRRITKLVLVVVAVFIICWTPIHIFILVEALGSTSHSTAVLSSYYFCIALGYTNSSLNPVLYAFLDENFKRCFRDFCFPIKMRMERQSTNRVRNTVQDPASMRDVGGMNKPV
Chain of Kappa-type opioid receptor (Mus musculus) (P33534 whole entry): as the sequence (P34975 whole entry) above, with E11D, A17S, P51S, V308A counted along it
Chain of Kappa-type opioid receptor (P41144 whole entry): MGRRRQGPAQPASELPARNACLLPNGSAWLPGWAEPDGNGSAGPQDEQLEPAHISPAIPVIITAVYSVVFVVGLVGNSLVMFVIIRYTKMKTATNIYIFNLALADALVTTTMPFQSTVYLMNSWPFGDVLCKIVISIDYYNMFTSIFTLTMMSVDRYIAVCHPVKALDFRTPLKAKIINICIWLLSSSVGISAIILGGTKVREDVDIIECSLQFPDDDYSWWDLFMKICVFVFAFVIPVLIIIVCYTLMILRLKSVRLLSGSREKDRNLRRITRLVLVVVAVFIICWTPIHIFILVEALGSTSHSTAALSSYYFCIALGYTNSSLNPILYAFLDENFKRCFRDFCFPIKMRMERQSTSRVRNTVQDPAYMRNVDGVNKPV

A word on the pKi: it is the Ki on a negative log10 scale, so that one unit is a factor of ten. Read a low pKi as a high Ki. For the compound `C[C@H]1CN(CCc2ccc(Cl)c(Cl)c2)CC[C@@]1(C)c1cccc(O)c1`, the pKi is 7.05 at Mu-type opioid receptor [1] and 7.30 on Mu-type opioid receptor [2]. Moreover, the AD50 entry in test [3] is “inactive”.

As for `Cc1ccccc1CCN1CC[C@@](C)(c2cccc(O)c2)[C@@H](C)C1`, the AD50 stood at 0.5 mg/kg in test [4], 0.33 mg/kg in test [6] and 0.19 mg/kg in test [7]. Besides, the figures for the pKi (on Mu-type opioid receptor [1]; in test [5]; at Mu-type opioid receptor [2]) were 7.00, 8.12 and 7.05, respectively.

For `CC(CCCN1CC[C@@](C)(c2cccc(O)c2)[C@@H](C)C1)c1ccccc1` (some centres undefined), the AD50 in test [4] is 8.4 mg/kg; in test [6], 0.91 mg/kg; in test [7], 0.25 mg/kg. Moreover, the pKi at Mu-type opioid receptor [1] is 7.00; on Mu-type opioid receptor [2], 7.20.
